The values below come from ChEMBL document CHEMBL1154533, “Syntheses and evaluation of glucosyl aryl thiosemicarbazide and glucosyl thiosemicarbazone derivatives as antioxidant and anti-dyslipidemic agents” (2009).

What all share (format): functional
What all share (parameters): scale not given: the % may be the effect or the level left

For test [1], the system named is Rattus norvegicus. Briefly: Antidyslipidemic activity against triton-induced hyperlipidemia in Charles Foster rat assessed as reduction in total cholesterol level at 100 mg/kg, po after 18 hrs relative to control. In short, it runs like this: (§1)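 Adult male Charles Foster rats (200 […] 225 g), six per group. Triton WR-1339 at 400 mg/Kg ip induced hyperlipidemia. Test compound was given at 100 mg/Kg po, suspended in 0.2% w/v gum acacia in water, at the same time as triton; vehicle controls were included. After 18 h, retro-orbital blood was taken into EDTA and plasma obtained (2500 g, 4 °C, 10 min). Plasma was diluted 1:3 in saline and TC, PL and Tg measured by standard methods. Reported as mean […] SD; Student's t-test.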

Test [2] concerns Rattus norvegicus. Briefly: Antidyslipidemic activity against triton-induced hyperlipidemia in Charles Foster rat assessed as reduction in phospholipid level at 100 mg/kg, po after 18 hrs relative to control. In short, it runs like this:
as §1

In test [3] the test system is Rattus norvegicus. As to the kind of experiment: Antidyslipidemic activity against triton-induced hyperlipidemia in Charles Foster rat assessed as reduction in triglyceride level at 100 mg/kg, po after 18 hrs relative to control. In short, it runs like this:
as §1

Test [4] relates to Rattus norvegicus. As to the kind of experiment: Decrease in triton-induced increase in protein level in Charles Foster rat hyperlipidemia model at 100 mg/kg, po after 18 hrs relative to control.
Test [5] has as its system Rattus norvegicus. As to the kind of experiment: Antidyslipidemic activity against triton-induced inhibition of post heparin lipolytic activity in Charles Foster rat hyperlipidemia model assessed as formation of free fatty acid per mL of plasma at 100 mg/kg, po after 18 hrs relative to control. In short, it runs like this:
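Triton WR-1339 rat model (400 mg/Kg ip; compound 100 mg/Kg po in gum acacia, given with triton; six rats per group). Post-heparin lipolytic activity was measured in plasma collected at 18 h. Expressed as nmol free fatty acid formed/h/mL plasma; mean ± SD.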

The nature of test [6]: Antioxidant activity assessed as reduction in generation of superoxide radicals at 100 ug/mL measured as formazone formation by spectrophotometry relative to control. In short, it runs like this: (§2)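 Superoxide was generated enzymatically with xanthine ([…]), xanthine oxidase (0.04 U) and nitroblue tetrazolium (320 μM) in 100 mM phosphate buffer, pH 8.2, with or without compound. Incubated 30 min at 37 °C, then stopped with glacial acetic acid. Formazone was quantified spectrophotometrically (nmol/min). Mean ± SD of six; Student's t-test.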

The nature of test [7]: Antioxidant activity assessed as reduction in generation of superoxide radicals at 200 ug/mL measured as formazone formation by spectrophotometry relative to control. In outline: as §2
Test [8] in a line: Antioxidant activity assessed as reduction in generation of hydroxyl radicals at 100 ug/mL measured as malondialdehyde formation by spectrophotometry relative to control.
The nature of test [9]: Antioxidant activity assessed as reduction in generation of hydroxyl radicals at 200 ug/mL measured as malondialdehyde formation by spectrophotometry relative to control.
Test [10] can be described thus: Antioxidant activity assessed as reduction in lipid peroxidation in microsomes at 100 ug/mL measured as malondialdehyde formation by spectrophotometry relative to control. The note with it: Microsome.
The nature of test [11]: Antioxidant activity assessed as reduction in lipid peroxidation in microsomes at 200 ug/mL measured as malondialdehyde formation by spectrophotometry relative to control. The note with it: Microsome.

Structures are written as SMILES.

`CC(=O)OC[C@H]1O[C@@H](NC(=S)N/N=C/c2cccnc2)[C@H](OC(C)=O)[C@@H](OC(C)=O)[C@@H]1OC(C)=O`: the Activity in the test with Rattus norvegicus [1] was found to be 15%; in the test with Rattus norvegicus [2] it was 14%; in the test with Rattus norvegicus [3], 10%; in the test on Rattus norvegicus [4], 14%; in the test with Rattus norvegicus [5], 9%; in test [6] it was 16%. For the same compound, the Activity in test [7] is 28%; in test [8], 13%; in test [9], 26%; in test [10], 18%; in test [11], 26%.
Take `CC(=O)OC[C@H]1O[C@@H](NC(=S)N/N=C(\C)c2cccc([N+](=O)[O-])c2)[C@H](OC(C)=O)[C@@H](OC(C)=O)[C@@H]1OC(C)=O`: the Activity in the test on Rattus norvegicus [1] came out at 23%; in the test with Rattus norvegicus [2] it was 19%; with Rattus norvegicus [3], 18%; in the test with Rattus norvegicus [4], 19%; in the test with Rattus norvegicus [5], 10%; in [6], 17%. Moreover, the Activity was 33% in test [7]; 24% in test [8]; 35% in test [9]; 20% in test [10]; 30% in test [11].
Turning to `COc1ccc(/C(C)=N/NC(=S)N[C@@H]2O[C@H](COC(C)=O)[C@@H](OC(C)=O)[C@H](OC(C)=O)[C@H]2OC(C)=O)cc1OC`, the Activity with Rattus norvegicus [1] amounted to 19%; in the test on Rattus norvegicus [2] it was 23%; in the test on Rattus norvegicus [3] it was 22%; with Rattus norvegicus [4] it was 24%; with Rattus norvegicus [5], 25%; in test [6], 9%. The Activity in test [7] turned out to be 24%; in [8], 15%; in [9] it was 27%; in test [10] it was 22%; in test [11] it was 35%.
For `CC(=O)OC[C@H]1O[C@@H](NC(=S)NNc2ccc(F)cc2)[C@H](OC(C)=O)[C@@H](OC(C)=O)[C@@H]1OC(C)=O`, the Activity in the test with Rattus norvegicus [1] came to 13%; with Rattus norvegicus [2] it was 14%; in the test with Rattus norvegicus [3] it was 9%; with Rattus norvegicus [4] it was 18%; in the test with Rattus norvegicus [5] it was 14%; in [6], 15%. Also, the Activity in test [7] worked out at 29%; in test [8], 22%; in test [9], 36%; in test [10], 22%; in [11] it was 34%.
Regarding `CC(=O)OC[C@H]1O[C@@H](NC(=S)N/N=C/c2ccc([N+](=O)[O-])s2)[C@H](OC(C)=O)[C@@H](OC(C)=O)[C@@H]1OC(C)=O`, the Activity was 13% in the test on Rattus norvegicus [1]; 16% in the test with Rattus norvegicus [2]; 14% in the test with Rattus norvegicus [3]; 19% in the test with Rattus norvegicus [4]; 14% in the test on Rattus norvegicus [5]; 20% in test [6]. The Activity in [7] came to 34%; in [8], 20%; in test [9], 37%; in test [10], 11%; in test [11] it was 23%.
For the compound `COc1ccc(/C=N/NC(=S)N[C@@H]2O[C@H](COC(C)=O)[C@@H](OC(C)=O)[C@H](OC(C)=O)[C@H]2OC(C)=O)cc1`, the Activity was 17% in the test with Rattus norvegicus [1]; 15% in the test on Rattus norvegicus [2]; 10% with Rattus norvegicus [3]; 15% in the test on Rattus norvegicus [4]; 8% with Rattus norvegicus [5]; 25% in test [6]. For the same compound, the Activity in [7] amounted to 33%; in test [8], 20%; in [9] it was 34%; in test [10], 26%; in [11], 35%.
As to `CC(=O)OC[C@H]1O[C@@H](NC(=S)NNc2ccc(F)cc2F)[C@H](OC(C)=O)[C@@H](OC(C)=O)[C@@H]1OC(C)=O`, the Activity was determined as 24% in the test on Rattus norvegicus [1]; 25% in the test on Rattus norvegicus [2]; 25% with Rattus norvegicus [3]; 20% with Rattus norvegicus [4]; 23% in the test on Rattus norvegicus [5]; 16% in test [6]. In addition, the Activity in [7] was found to be 27%; in test [8] it was 20%; in [9] it was 35%; in test [10], 24%; in test [11], 31%.
`CC(=O)OC[C@H]1O[C@@H](NC(=S)N/N=C(\C)c2ccc(Br)cc2)[C@H](OC(C)=O)[C@@H](OC(C)=O)[C@@H]1OC(C)=O`: the Activity in the test on Rattus norvegicus [1] stood at 22%; in the test on Rattus norvegicus [2], 26%; with Rattus norvegicus [3], 25%; in the test on Rattus norvegicus [4], 26%; in the test with Rattus norvegicus [5], 16%; in [6], 21%. Besides, the Activity worked out at 33% in [7]; 14% in test [8]; 24% in test [9]; 16% in test [10]; 29% in [11].
For the compound `Oc1ncnc2[nH]ncc12`, the Activity in test [6] was 77%.
As to `OC[C@@H](O)[C@@H](O)[C@H](O)[C@H](O)CO`, the Activity in test [8] was 45%.
For the compound `CC(=O)OC[C@H]1O[C@@H](NC(=S)N/N=C/c2ccncc2)[C@H](OC(C)=O)[C@@H](OC(C)=O)[C@@H]1OC(C)=O`, the Activity in the test on Rattus norvegicus [1] worked out at 11%; in the test on Rattus norvegicus [2], 11%; in the test with Rattus norvegicus [3], 8%; in the test on Rattus norvegicus [4] it was 11%; in the test on Rattus norvegicus [5] it was 8%; in test [6] it was 14%. Moreover, the Activity came to 25% in test [7]; 11% in [8]; 23% in [9]; 22% in test [10]; 33% in [11].
As for `Cc1ccc(C)c(OCCCC(C)(C)C(=O)O)c1` [GEMFIBROZIL], the Activity with Rattus norvegicus [1] worked out at 38%; with Rattus norvegicus [2], 39%; in the test on Rattus norvegicus [3], 37%; in the test on Rattus norvegicus [4], 33%; in the test with Rattus norvegicus [5], 34%.
Turning to `CC(=O)OC[C@H]1O[C@@H](NC(=S)N/N=C(\C)c2cc(C)ccc2C)[C@H](OC(C)=O)[C@@H](OC(C)=O)[C@@H]1OC(C)=O`, the Activity in the test on Rattus norvegicus [1] was 18%; in the test with Rattus norvegicus [2] it was 18%; with Rattus norvegicus [3], 17%; in the test with Rattus norvegicus [4], 12%; in the test with Rattus norvegicus [5], 10%; in test [6], 20%. The Activity in test [7] was determined as 30%; in [8], 16%; in test [9], 29%; in [10] it was 16%; in test [11], 26%.
In the case of `COc1ccc(NNC(=S)N[C@@H]2O[C@H](COC(C)=O)[C@@H](OC(C)=O)[C@H](OC(C)=O)[C@H]2OC(C)=O)cc1`, the Activity in the test with Rattus norvegicus [1] came to 18%; with Rattus norvegicus [2], 12%; in the test with Rattus norvegicus [3], 10%; with Rattus norvegicus [4], 18%; with Rattus norvegicus [5], 7%; in test [6], 21%. Besides, the Activity was found to be 37% in [7]; 15% in test [8]; 23% in test [9]; 28% in test [10]; 32% in test [11].
